Screening results deposited in PubChem BioAssay by several laboratories.
Rows were chosen to be rich in hits. Some 2.2% of all compounds tested hit in one or more screens of this group.
GRK2 aptamer HTS = inhibitors of human GRK2 displacing RNA aptamer; inhibition of aptamer binding, % at 10 µM; bead flow cytometry, FAM-aptamer displacement from GRK2; P25098; AID 488847; 0.59% of 330,000 active;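 active = inhibition of aptamer binding above 40%, roughly 3 SD of noise, on plates passing a quality check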;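 note: median bead fluorescence of bound FAM aptamer so fluorescent compounds give negative values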
Scp1 inh = Scp-1 (human) phosphatase inhibition. Q9GZU7. Recombinant Scp1, phosphopeptide, malachite green phosphate absorbance. inhibition, % at 20 µM. 0.88% of 340,000 active;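 active = inhibition above about 50% at 20 µM, limit read from the data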;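 note: plate controls were DMSO wells with enzyme for no effect and wells lacking enzyme for full effect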
Target sequence (Q9GZU7 76-261 limits assumed): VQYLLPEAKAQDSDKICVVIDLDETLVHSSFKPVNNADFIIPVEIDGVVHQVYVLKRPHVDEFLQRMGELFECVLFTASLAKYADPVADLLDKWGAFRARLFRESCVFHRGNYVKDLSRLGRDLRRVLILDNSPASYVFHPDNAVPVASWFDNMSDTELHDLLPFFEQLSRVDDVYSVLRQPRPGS
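System: SCP-1 catalytic domain; Reagent: Phospho 17-mer peptide substrate; Doses: one concentration, 20 µM, with 1.0% DMSO; Incubation: 45 min room-temperature reaction, 5 min colour, 30 min stabiliser; Signal: Phosphate-binding colour reagent, absorbance read at 630 nm.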
SUMO1-SIM PPI = modulators of human SUMO1-mediated protein-protein interactions | inhibition, % at 20 µM | SUMO1 binding to a labelled peptide, TR-FRET, 1 h | AID 602429 | 0.33% of 360,000 active; in the data active = inhibition above about 37%
Target sequence (P63165 whole entry, looked up): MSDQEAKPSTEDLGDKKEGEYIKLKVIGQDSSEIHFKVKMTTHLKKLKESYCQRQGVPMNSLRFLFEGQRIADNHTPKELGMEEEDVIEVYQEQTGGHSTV
DNMT1 inh = inhibitors of human DNMT1. P26358. DNMT1 molecular beacon, Hinp1I cleavage, fluorescence. inhibition (reported as % activation of signal), % at 10 µM. 0.83% of 360,000 active. AID 588458; in the data active = inhibition above about 50%
STEP inh = inhibitors of human striatal-enriched phosphatase STEP | inhibition, % at 20 µM | AID 588621 | recombinant STEP, OMFP fluorogenic substrate, fluorescence | 0.25% of 360,000 active;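 active = inhibition at 20 µM, scaled per plate between control wells, above about 37%, limit read from the data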;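 note: 0% = DMSO with enzyme and substrate and 100% = substrate only without enzyme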
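System: isolated STEP enzyme; schedule: 20 min enzyme reaction at room temperature, protected from light; medium: Bis-Tris buffer pH 6.0, 2.5 mM DTT, 0.005% Tween 20; signal: fluorescence, 480/540 nm; dosing: single compound dose of 20 µM, 1% DMSO final; also added: OMFP substrate, 25 µM final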
LMPTP block = LMPTP (human) inhibition. AID 651560. P24666. inhibition, % at 20 µM. recombinant LMPTP-A, OMFP fluorogenic substrate, fluorescence intensity. 0.22% of 360,000 active;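 active = compounds that cut the enzyme signal by at least half of the control window in the single-dose screen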;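 note: plate controls were DMSO wells with enzyme plus substrate for no effect and substrate without enzyme for full effect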
Target sequence (P24666 whole entry, looked up): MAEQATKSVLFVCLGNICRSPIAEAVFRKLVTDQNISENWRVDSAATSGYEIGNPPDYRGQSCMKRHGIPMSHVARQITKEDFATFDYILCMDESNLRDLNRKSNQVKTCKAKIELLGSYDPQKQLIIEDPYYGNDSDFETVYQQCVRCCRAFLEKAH
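Test system: LMPTP-A, protein tyrosine phosphatase of low molecular weight; Input: 0.625 nM enzyme; Incubation: 50 min dark incubation at room temperature; Signal: endpoint fluorescence intensity from OMFP dephosphorylation; Read-out basis: % inhibition versus control wells.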
DNMT1 interf DR = shows spectral interference in the DNMT1 beacon assay; shares compounds with DNMT1 inh; molecular beacon fluorescence, spectral interference counter-screen; IC50, µM; 200 tested, under 10 active; AID 602382; call rule not given here
DNMT1 inh conf = DNMT1 inhibition confirmation, single concentration. DNMT1 molecular beacon HinP1I cleavage, fluorescence. inhibition, % at 10 µM. 8% of 2,300 active. shares compounds with DNMT1 inh. AID 602385;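 active = average inhibition of at least 30% in the single-concentration confirmation test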
DNMT1 interf = counter-screen for DNMT1 inhibitors: spectral interference; shares compounds with DNMT1 inh; DNMT1 molecular beacon spectral interference counterscreen, fluorescence 485/520; activation (fluorescence interference), % at 10 µM; 1% of 2,300 active; AID 602387;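 active = activation of at least 30% at 10 µM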;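 note: DNMT1 catalytic domain with a HinP1I cleavage step and a FAM/dabcyl DNA beacon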
The depositor's hits bear a star.

Results for S=c1[nH]nc(-c2cc(-c3ccccc3)n[nH]2)n1/N=C/c1c(Cl)cccc1Cl ?
GRK2 aptamer HTS: 0; Scp1 inh: 4; SUMO1-SIM PPI: 18; DNMT1 inh: 27; STEP inh: 0; LMPTP block: 30

What do the screens show for `CCOC(=O)c1sc(NC(=O)OC)c(C(=O)OC)c1C`?
GRK2 aptamer HTS: 3; Scp1 inh: -6; SUMO1-SIM PPI: 7; DNMT1 inh: 0; STEP inh: 1; LMPTP block: -1

What do the screens show for `CC(C)c1nc(SCC(=O)Nc2c[nH]c(=O)[nH]c2=O)c2cnn(-c3ccccc3)c2n1`?
GRK2 aptamer HTS: 0; Scp1 inh: -1; SUMO1-SIM PPI: 7; DNMT1 inh: 53*; STEP inh: 1; LMPTP block: 1; DNMT1 inh conf: 2; DNMT1 interf: -1

What do the screens show for `O=C(O)c1cccc(-c2ccc3c(c2)OCO3)c1`?
GRK2 aptamer HTS: 0; Scp1 inh: -4; SUMO1-SIM PPI: 9; DNMT1 inh: -1; STEP inh: 0; LMPTP block: -1

Results for C[C@@H]1O[C@H](CCc2cccc(Cl)c2)CC2=C1C(=O)OC(C)(C)O2 ?
SUMO1-SIM PPI: 7; LMPTP block: -1

How did CCOC1=C2[C@@H](CN(S(=O)(=O)c3ccc(C)cc3)[C@H]2c2cccs2)[C@H]2C(=O)N(c3ccccc3)C(=O)[C@H]2C1 do in these assays?
SUMO1-SIM PPI: 3; DNMT1 inh: 7; STEP inh: -1; LMPTP block: 3

What do the screens show for `COc1ccc(NC(=O)C[C@H]2C(=O)N(Cc3ccccc3)C[C@@H]2C)cc1`?
SUMO1-SIM PPI: 0; DNMT1 inh: 2; STEP inh: -1; LMPTP block: -1

What do the screens show for `N#CC(C(=O)Nc1ccc(Cl)c(Cl)c1)=C1Nc2ccccc2N1`?
GRK2 aptamer HTS: 0; Scp1 inh: 1; SUMO1-SIM PPI: 4; DNMT1 inh: 65*; STEP inh: -2; LMPTP block: 0; DNMT1 inh conf: 1; DNMT1 interf: 2

How did O=C(CCc1ccc(S(=O)(=O)N2CCOCC2)cc1)OCc1nc2ccccc2s1 do in these assays?
GRK2 aptamer HTS: 0; Scp1 inh: -2; SUMO1-SIM PPI: 2; DNMT1 inh: 99*; STEP inh: -1; LMPTP block: -1; DNMT1 inh conf: 8; DNMT1 interf: 8

What do the screens show for `Cc1csc(NC(=O)c2cc(C)nc3ccccc23)n1`?
GRK2 aptamer HTS: 4; Scp1 inh: -5; SUMO1-SIM PPI: -4; DNMT1 inh: -4; STEP inh: -3; LMPTP block: -1

What do the screens show for `O=C(NC1CCCCC1)C(c1ccc(F)cc1)N(CCc1ccccc1)C(=O)CN1C(=O)c2ccccc2S1(=O)=O` (stereo not drawn)?
GRK2 aptamer HTS: 4; Scp1 inh: -6; SUMO1-SIM PPI: -2; DNMT1 inh: 59*; STEP inh: -1; LMPTP block: 1; DNMT1 inh conf: 5; DNMT1 interf: 2

How did COc1ccccc1Oc1coc2c(CN3CCOCC3)c(O)ccc2c1=O do in these assays?
GRK2 aptamer HTS: 2; Scp1 inh: -2; SUMO1-SIM PPI: 4; DNMT1 inh: 0; STEP inh: -1; LMPTP block: 0

How did CC1(C(=O)NNC(=O)c2ccc(=O)oc2)CC1Br (stereo not drawn) do in these assays?
GRK2 aptamer HTS: 2; Scp1 inh: 28; SUMO1-SIM PPI: 21; DNMT1 inh: 75*; STEP inh: 8; LMPTP block: -1; DNMT1 inh conf: 4; DNMT1 interf: 3

What do the screens show for `O=C(c1cc2cc(Cl)ccc2oc1=O)N1CCN(c2ccccn2)CC1`?
GRK2 aptamer HTS: 0; Scp1 inh: 0; SUMO1-SIM PPI: -6; DNMT1 inh: 89*; STEP inh: 1; LMPTP block: 1; DNMT1 inh conf: -2; DNMT1 interf: 2

What do the screens show for `CCCNS(=O)(=O)c1ccc(OC)c(Cl)c1Cl`?
GRK2 aptamer HTS: 0; Scp1 inh: 0; SUMO1-SIM PPI: -5; DNMT1 inh: 3; STEP inh: -1; LMPTP block: -1

Results for Cc1cccc(NS(=O)(=O)c2cccc(C(=O)NCC3(N4CCOCC4)CCCCC3)c2)c1 ?
Scp1 inh: -5; SUMO1-SIM PPI: 1; DNMT1 inh: 2; STEP inh: -2; LMPTP block: 0

What do the screens show for `O=C1C=C(Nc2cccnc2)c2ccccc2C1=O`?
Scp1 inh: 1; SUMO1-SIM PPI: -12; DNMT1 inh: 41; STEP inh: 10; LMPTP block: 7

How did CCCOc1ccc(Cc2nn3c(=O)/c(=C/c4ccco4)sc3nc2=O)cc1 do in these assays?
GRK2 aptamer HTS: 5; Scp1 inh: 31; SUMO1-SIM PPI: 8; DNMT1 inh: 86*; STEP inh: 6; LMPTP block: 6; DNMT1 inh conf: 5; DNMT1 interf: 4

Results for Cc1c(NC(=O)c2ccc(Cl)nc2)cccc1-c1nc2cccnc2s1 ?
GRK2 aptamer HTS: 1; Scp1 inh: -17; SUMO1-SIM PPI: -1; DNMT1 inh: -2; STEP inh: 1; LMPTP block: 1

What do the screens show for `COc1ccc2c(c1)N(C)/C(=C1/SC(=NCc3ccccc3)N(c3ccccc3)C1=O)S2`?
GRK2 aptamer HTS: 0; Scp1 inh: 9; SUMO1-SIM PPI: -17; DNMT1 inh: 53*; STEP inh: -1; LMPTP block: -2; DNMT1 inh conf: 3; DNMT1 interf: 0

How did CCOc1ccc(C(=S)N2CCCC2)cc1 do in these assays?
GRK2 aptamer HTS: 5; Scp1 inh: -5; SUMO1-SIM PPI: 0; DNMT1 inh: -3; STEP inh: -2; LMPTP block: -3

How did N#Cc1cnn(Cc2ccccc2)c1N do in these assays?
GRK2 aptamer HTS: 0; Scp1 inh: -9; SUMO1-SIM PPI: 3; DNMT1 inh: 72*; STEP inh: -2; LMPTP block: -5; DNMT1 inh conf: 2; DNMT1 interf: 3

Results for COc1cc(CNCC(C)C)cc(Br)c1OCC(=O)Nc1ccccc1 ?
GRK2 aptamer HTS: 0; Scp1 inh: -2; SUMO1-SIM PPI: 0; DNMT1 inh: 87*; STEP inh: 1; LMPTP block: 0; DNMT1 inh conf: 3; DNMT1 interf: 4
